Compounds with a hit are over-represented: about 3.8% of the library has one in this group of screens.
KCNK9 inh = blocks the human KCNK9 two-pore domain potassium channel; Q9NPC2; HEK293 KCNK9, FluxOR thallium flux fluorescence; hits give low values; B-score at 10 µM; 310,000 tested, 1.2% active; AID 488922;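 active = ratio B-score over 3 SD below the library mean, with starting fluorescence within 5 SD of its mean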;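 also: negative B-score means less thallium flux so channel inhibition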
Kir21 inh = Kir2.1 (mouse) channel inhibition; B-score at 10 µM; HEK293-Kir2.1, FluxOR thallium flux fluorescence; hits give low values; 310,000 tested, 0.85% active; P35561;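 active = fluorescence ratio B-score at or below minus 3 SD of library scores, with starting-brightness B-score within 2 SD, cut at about -4.2 in these data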;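 also: channel flux triggered by added potassium and thallium sulfate stimulus; B-score of peak minus minimum fluorescence over baseline after thallium stimulus; more negative B-score means stronger Kir2.1 block with less thallium influx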
KCNK3 inh = human KCNK3 channel inhibition, primary screen. 340,000 tested, 0.84% active. CHO-KCNK3 thallium flux, FluxOR fluorescence; hits give low values. B-score at 10 µM. O14649. AID 602410;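 active = B-score under library mean minus 4 SD, starting fluorescence ratio at most library mean plus 5 SD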;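 also: more negative B-score means stronger inhibition of thallium flux through KCNK3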
Target sequence (O14649 whole entry, looked up): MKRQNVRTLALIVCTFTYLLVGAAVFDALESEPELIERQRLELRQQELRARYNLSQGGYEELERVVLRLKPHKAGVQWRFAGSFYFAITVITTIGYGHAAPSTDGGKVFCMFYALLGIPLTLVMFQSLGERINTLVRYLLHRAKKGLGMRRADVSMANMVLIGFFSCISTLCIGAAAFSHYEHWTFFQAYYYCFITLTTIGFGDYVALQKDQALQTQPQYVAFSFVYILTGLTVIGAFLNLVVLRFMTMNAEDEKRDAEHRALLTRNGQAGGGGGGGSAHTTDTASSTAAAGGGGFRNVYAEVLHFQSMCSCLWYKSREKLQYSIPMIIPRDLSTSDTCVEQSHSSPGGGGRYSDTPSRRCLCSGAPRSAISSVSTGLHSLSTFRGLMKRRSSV
hERG protect = hERG (human) protection from proarrhythmic block. CHO-hERG, FluxOR thallium flux, dofetilide IC70 present. activation (rescue from dofetilide block), less the hit threshold, % at 10 µM. 310,000 tested, 0.51% active. AID 1511;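 active = activation above the mean of controls blocked by dofetilide plus 5 SD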;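 also: thallium influx through hERG after potassium depolarization seen as dye fluorescence rise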
KCNQ1 act = potentiates or activates the human KCNQ1 potassium channel. CHO-K1 KCNQ1, thallium flux FluxOR fluorescence; hits give high values. P51787. 310,000 tested, 0.35% active. AID 2648. B-score at 10 µM;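 active = fluorescence ratio B-score, a plate-corrected score, at least three library SD, with initial intensity B-score within 5 SD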
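System: CHO-K1 cells stably expressing KCNQ1 / Medium: assay buffer for compound exposure, DMSO matched across wells / Reagent: thallium- and potassium-containing depolarizing buffer / Compound: one concentration, matched DMSO / Incubation: 20 min compound pretreatment at room temperature / Measured by: kinetic FluxOR fluorescence, 10 s baseline plus 110 s post-stimulus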
KCNQ1 inh = human KCNQ1 channel inhibition. B-score at 10 µM. AID 2642. P51787. 310,000 tested, 1.3% active. CHO-K1 KCNQ1, FluxOR thallium flux fluorescence; hits give high values;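 active = compounds whose thallium flux B-score, printed positive for inhibition, exceeds three library SD while starting fluorescence stays within three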;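 also: channel opened by potassium depolarization with thallium stimulus after 20 min compound exposure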
KCNK9 block conf = confirmation of human KCNK9 potassium channel inhibitors; 4,900 tested, 43% active; shares compounds with KCNK9 inh; inhibition, % at 10 µM; HEK293 KCNK9 cells, FluxOR thallium flux fluorescence;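 active = thallium signal inhibited by more than 5 SD of the compound-free buffer control wells, on both duplicate plates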
Kir2-1 spec = tests whether KCNK9 modulators also affect mouse Kir2.1. shares compounds with KCNK9 inh. Kir2.1 cells, FluxOR thallium flux fluorescence. inhibition, % at 10 µM. 4,900 tested, 4% active. AID 492993;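 active = thallium signal drop more than 5 SD beyond the mean of the no-compound control wells, seen in both duplicate plates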;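 also: signal is fluorescence rise after thallium addition divided by baseline fluorescence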
HEK293 Tl ctr = second check of KCNK9 modulator effects in non-induced HEK293 cells; inhibition, % at 10 µM; AID 492997; 4,900 tested, 40% active; shares compounds with KCNK9 inh; FluxOR thallium flux;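 active = thallium signal drop beyond 5 SD of the untreated control mean, on both duplicate plates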
Of the large screens only hits and unclear results are named; the others gave an inactive call (follow-up assays come after a bar, where shown).

CSc1nc(-c2ccccc2)nn1S(=O)(=O)c1ccccc1	none
CN1/C(=C/c2cccc[n+]2CCO)Sc2ccccc21	none
Cc1cccc(-c2ncc(CN3CCN(CC(C)C)C(CCO)C3)cn2)c1 (centres undefined)	none | KCNK9 block conf inactive | Kir2-1 spec inactive | HEK293 Tl ctr inactive
CCN(CC)Cc1c(C(=O)N/N=C/c2cccc(OCc3cccc(Cl)c3)c2)nnn1-c1nonc1N	none
O=c1[nH]c(=S)[nH]cc1Oc1ccc(Cl)cc1Cl	none
COc1cc(/C=C2\C(=N)N3N=CSC3=NC2=O)ccc1OS(=O)(=O)c1ccccc1[N+](=O)[O-]	none | KCNK9 block conf inactive | Kir2-1 spec inactive | HEK293 Tl ctr inactive
C=CCn1c(COc2ccc(Cl)cc2)nnc1SCC(=O)N/N=C/c1cccc(O)c1	none
CCCNC(=O)c1onc(CSc2ccc(Cl)cc2)c1C(=O)NC(C)C	none | KCNK9 block conf inactive | Kir2-1 spec inactive | HEK293 Tl ctr inactive
CCOC(=O)C1=C(c2ccccc2)NC(SCC(=O)Nc2ccc(C)cc2)=C(C#N)C1c1ccco1 (centres undefined)	none
CC(C)CCNC(=O)[C@H](CSCc1ccccc1)N1Cc2ccccc2C1=O	none | KCNK9 block conf inactive | Kir2-1 spec inactive | HEK293 Tl ctr inactive
Cc1ccc(C)c(-c2cc(C(=O)N/N=C/c3cccnc3)c3ccccc3n2)c1	KCNK9 inh -13, KCNK3 inh -9.9 | KCNK9 block conf 54% | Kir2-1 spec inactive | HEK293 Tl ctr 32%
O=C1NN(c2ccccc2)C(=O)/C1=C/c1ccc(Sc2cccc3ccccc23)o1	none | KCNK9 block conf inactive | Kir2-1 spec inactive | HEK293 Tl ctr inactive
CC(OC(=O)c1cccc([N+](=O)[O-])c1)C(=O)NCc1ccc2c(c1)OCO2 (centres undefined)	none
C/C(=N\N=c1/scc(C)n1Cc1ccco1)c1cccc([N+](=O)[O-])c1	KCNK9 inh -8.73 | KCNK9 block conf inactive | Kir2-1 spec inactive | HEK293 Tl ctr inactive
CCN(CC)CCC=C(c1cccs1)c1cccs1	none (no result: KCNK9 inh, Kir21 inh, hERG protect, KCNQ1 act, KCNQ1 inh)
O=C(CN1C(=O)NC2(CCCC2)C1=O)Nc1nc(-c2ccccc2)cs1	none
COc1ccc(C2=NCC(CSc3nnc(-c4ccc5c(c4)OCO5)o3)S2)cc1 (centres undefined)	none | KCNK9 block conf inactive | Kir2-1 spec inactive | HEK293 Tl ctr inactive
COc1ccccc1C1CCN(Cc2ccccc2)CC1	none
CCc1ccc(CSc2nccn2-c2ccccc2)cc1	Kir21 inh -4.9 | KCNK9 block conf inactive | Kir2-1 spec inactive | HEK293 Tl ctr inactive
O=C(Nc1nc(-c2ccccc2)c(-c2ccccc2)s1)c1ccc(S(=O)(=O)N2CCCCC2)cc1	none
Cc1cccc(COCC(Cc2ccccc2)N2CCN(C(=O)c3cccc(C)c3)CCC2=O)c1 (centres undefined)	none | KCNK9 block conf inactive | Kir2-1 spec inactive | HEK293 Tl ctr inactive
Cc1noc(NC(=O)c2ccccc2Cl)c1C#N	none
O=C(c1cccs1)N1CCc2c([nH]c3ccccc23)C1c1ccccn1 (centres undefined)	KCNK9 inh -9 | KCNK9 block conf inactive | Kir2-1 spec inactive | HEK293 Tl ctr inactive
CC(C)c1ccc(NC(=O)NC(C)c2ccc3c(c2)OCO3)cc1 (centres undefined)	none
Cc1nn2c(N)c(-c3ccccc3)cnc2c1-c1ccccc1	none
CC(C)(C)c1ccc(C(=O)NNC(=O)CNC(=O)c2cccs2)cc1	none (no result: KCNK9 inh, Kir21 inh, hERG protect, KCNQ1 act, KCNQ1 inh)
Cc1nn(-c2ccccc2)c(Cl)c1/C=C1\SC(=S)N(CCCCCC(=O)O)C1=O	none | KCNK9 block conf inactive | Kir2-1 spec inactive | HEK293 Tl ctr inactive
COc1ccccc1OCCCn1c(=O)oc2ccc(C)cc21	none
OCCC1CN(Cc2cc3c(cc2Cl)OCO3)CCN1Cc1ccccc1 (centres undefined)	none
COC(=O)C1=C(C)OC(N)=C(C#N)C1c1c(C)nn(-c2ccccc2)c1Cl (centres undefined)	KCNK9 inh -13 | KCNK9 block conf 37% | Kir2-1 spec inactive | HEK293 Tl ctr inactive
C/C(=N\NC(=O)c1ccccc1F)c1ccc2c(c1)Nc1ccccc1S2	KCNK9 inh -15 | KCNK9 block conf inactive | Kir2-1 spec inactive | HEK293 Tl ctr 28%
CCN(CC)CCOc1ccc(/C(=C(\Cl)c2ccccc2)c2ccccc2)cc1	KCNQ1 inh 11 | KCNK9 block conf inactive | Kir2-1 spec inactive | HEK293 Tl ctr inactive
CCOCCCNC(=O)c1ccc(/C=C2\Oc3ccccc3N(C)C2=O)cc1	none
COc1cc(CN2CCN(c3cc(C)ccc3C)CC2)cc([N+](=O)[O-])c1O	none (no result: KCNK3 inh) | KCNK9 block conf inactive | Kir2-1 spec inactive | HEK293 Tl ctr inactive
CCOc1ccc(Cc2n[nH]c(=S)n2Cc2ccccc2)cc1	KCNK9 inh -15 | KCNK9 block conf 32% | Kir2-1 spec inactive | HEK293 Tl ctr 34%
CCOC(=O)c1sc(NC(=S)NC(=O)c2ccccc2Cl)c(C(=O)OCC)c1C	KCNK9 inh -9.1 | KCNK9 block conf inactive | Kir2-1 spec inactive | HEK293 Tl ctr inactive
CCOC(=O)c1c(NC(=O)CSc2nnc(-c3ccc(OC)cc3)o2)sc2c1CCC2	none | KCNK9 block conf inactive | Kir2-1 spec inactive | HEK293 Tl ctr inactive
CCCCc1ccc(-c2ccc(Br)cc2)nc1	none | KCNK9 block conf inactive | Kir2-1 spec inactive | HEK293 Tl ctr inactive
Cn1c(=O)[nH]c(=O)c2c1nc(Br)n2Cc1ccccc1F	none | KCNK9 block conf inactive | Kir2-1 spec inactive | HEK293 Tl ctr inactive
COc1cc(/C=C/C(=O)OCC(=O)N2CCC(Cc3ccccc3)CC2)ccc1O	none | KCNK9 block conf inactive | Kir2-1 spec inactive | HEK293 Tl ctr inactive
CC1Oc2cc3oc4c(O)c(O)ccc4c(=O)c3c(O)c2C1(C)C (centres undefined)	KCNQ1 inh 10 | KCNK9 block conf inactive | Kir2-1 spec inactive | HEK293 Tl ctr inactive
Cc1ccsc1C(=O)Nc1ccc(S(=O)(=O)N2CCOCC2)cc1	none (no result: KCNK9 inh, Kir21 inh, hERG protect, KCNQ1 act, KCNQ1 inh)
COCCN(C(=O)c1cc(Cl)ccn1)c1c(N)n(Cc2ccccc2)c(=O)[nH]c1=O	none (no result: KCNK9 inh, Kir21 inh, hERG protect, KCNQ1 act, KCNQ1 inh)
CC[C@@H]1C/C=C\Cc2ccccc2[C@H](C(=O)C[C@H](O)CC(C)=O)OC1=O	none (no result: KCNK9 inh, Kir21 inh, hERG protect, KCNQ1 act, KCNQ1 inh)

Screening results as filed in PubChem.
